Key:
Rattus norvegicus [1] = test: In vivo inhibition of glycine transporter-1 in po dosed Sprague-Dawley rat assessed as increase in CSF glycine level measured 2 hrs post dose by LC-MS/MS analysis; assay type: functional
How it was run: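 Drug-naive adult male Sprague-Dawley rats, n = 4-5 per group, given a single oral dose of 0.4, 1.5, 4.7 or 15.7 μmol/kg. Vehicle was 5% Solutol + 10% Captisol in 25 mM PBS, pH 2. At 2 h, rats were killed by CO₂. CSF (50-100 μL) was taken from the cisterna magna, and brain and plasma were also collected. Glycine was measured by LC-MS/MS against a deuterated-glycine internal standard. Results given as % vehicle control (vehicle 30 min post-dose), mean ± SEM. Two-way ANOVA with Tukey test.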

[2] = Drug level in Sprague-Dawley rat brain at 100 mg/kg, po measured 2 hrs post dose by LC-MS/MS analysis; assay type: ADME, organism-based; settings: read-out: Drug uptake
How it was run: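 Drug-naive Sprague−Dawley rats (n = 4−5/group) were dosed orally once in 5% Solutol plus 20% Captisol in 25 mM PBS, pH 2, and euthanized 2 h later by CO₂. CSF was drawn from the cisterna magna. Drug was measured in CSF, brain and plasma; data as mean ± SEM.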

[3] = Drug level in Sprague-Dawley rat CSF at 3 mg/kg, po qd for 5 days measured 2 hrs post last dose by LC-MS/MS analysis; assay type: ADME, organism-based, Cerebrospinal fluid; settings: read-out: Drug uptake
How it was run: (§1)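 Drug-naive Sprague−Dawley rats (n = 5/group) were dosed orally once daily for 5 days in 5% Solutol plus 20% Captisol in 25 mM PBS, pH 2, and sacrificed 2 h after the last dose. Drug was measured in CSF, brain and plasma; mean ± SEM.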

[4] = Drug level in Sprague-Dawley rat brain at 3 mg/kg, po qd for 5 days measured 2 hrs post last dose by LC-MS/MS analysis; assay type: ADME, organism-based; settings: read-out: Drug uptake; how it was run: as §1
[5] = Drug level in Sprague-Dawley rat brain at 10 mg/kg, po qd for 5 days measured 2 hrs post last dose by LC-MS/MS analysis; assay type: ADME, organism-based; settings: read-out: Drug uptake; how it was run: as §1
[6] = Drug level in Sprague-Dawley rat plasma at 3 mg/kg, po qd for 5 days measured 2 hrs post last dose by LC-MS/MS analysis; assay type: ADME, organism-based; how it was run: as §1
[7] = Toxicity in Sprague-Dawley rat assessed as gross behavioral abnormality at 1 to 10 mg/kg, po qd for 5 days; assay type: organism-based; settings: in vivo, 120 h
How it was run: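 Drug-naive Sprague–Dawley rats (n = 5/group) were dosed orally once daily for 5 days at 1.6, 4.8 or 16.1 μmol/kg in 5% Solutol/20% Captisol in 25 mM PBS, pH 2.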

Cytochrome P450 2D6 = Cytochrome P450 2D6 (Homo sapiens, UniProt P10635); test: Inhibition of CYP2D6 (unknown origin); assay type: ADME
[8] = Protein binding in rat plasma; assay type: ADME, cell-free; settings: read-out: PPB (converted)
[9] = Apparent permeability from apical to basolateral side in human Caco2 cells; assay type: ADME, cell-based; settings: Caco-2
How it was run: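 Caco-2 monolayer permeability measured in both the A-to-B and B-to-A directions and reported as P_app (×10⁻⁶ cm/s).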

[10] = Total clearance in Sprague-Dawley rat at 10 mg/kg, po or 2 mg/kg, iv administered as single dose measured up to 24 hrs post dose by LC-MS/MS analysis; assay type: ADME, organism-based; settings: in vivo
How it was run: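 Groups of three drug-naive adult male Sprague–Dawley rats, single dose: IV 3.1 μmol/kg in 5% DMSO/10% Solutol in saline (5 mL/kg), or PO 15.7 μmol/kg in 5% Solutol/10% Captisol in 25 mM PBS adjusted to pH 2 with HCl. Plasma concentration–time data give the parameters; mean ± SD.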

[11] = Apparent terminal half life in Sprague-Dawley rat plasma at 10 mg/kg, po or 2 mg/kg, iv administered as single dose by LC-MS/MS analysis; assay type: ADME, organism-based; settings: read-out: betat1/2(app) (converted)
How it was run: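 Single-dose PK in drug-naive adult male Sprague−Dawley rats, n = 3 per group: 3.1 μmol/kg IV in 5% DMSO/10% Solutol in saline (5 mL/kg), or 15.7 μmol/kg PO in 5% Solutol/10% Captisol in 25 mM PBS, pH adjusted to 2 with HCl. Plasma parameters reported as mean ± SD.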

[12] = Apparent terminal half life in cynomolgus monkey plasma at 1 mg/kg, iv or 5 mg/kg, po by LC-MS/MS analysis; assay type: ADME, organism-based, Macaca fascicularis; settings: read-out: betat1/2(app) (converted)
How it was run: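 Single-dose PK in female cynomolgus monkeys, n = 3 per group: 1.5 μmol/kg IV in 5% DMSO/10% Solutol in saline, pH 6.5 (2 mL/kg), or 7.8 μmol/kg PO in 5% Solutol in 20% Captisol, 25 mM PBS, pH 2 (5 mL/kg). Plasma parameters reported as mean ± SD.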

[13] = Oral bioavailability in cynomolgus monkey at 5 mg/kg measured up to 24 hrs post dose by LC-MS/MS analysis; assay type: ADME, organism-based, Macaca fascicularis; settings: in vivo
How it was run: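 Three female cynomolgus monkeys per group; single oral dose of 7.8 μmol/kg in 5% Solutol in 20% Captisol, 25 mM PBS, pH 2 (5 mL/kg), with a separate IV arm at 1.5 μmol/kg in 5% DMSO/10% Solutol in saline, pH 6.5 (2 mL/kg). F = (AUC_INFpo × Dose_iv)/(AUC_INFiv × Dose_po); mean ± SD.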

[14] = Drug level in cynomolgus monkey plasma at 3 mg/kg, po measured at 8 hrs post dose by LC-MS/MS analysis; assay type: ADME, organism-based, Macaca fascicularis
[15] = Drug level in cynomolgus monkey plasma at 10 mg/kg, po measured at 3 hrs post dose by LC-MS/MS analysis; assay type: ADME, organism-based, Macaca fascicularis
[16] = Drug level in cynomolgus monkey CSF at 10 mg/kg, po measured at 8 hrs post dose by LC-MS/MS analysis; assay type: ADME, organism-based, Macaca fascicularis, Cerebrospinal fluid; settings: read-out: Drug uptake
How it was run: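 Cynomolgus monkeys (n = 3/group) fitted with subcutaneous CSF ports were dosed orally at 0.4−15.7 μmol/kg in 5% Solutol plus 20% Captisol in 25 mM PBS, pH 2. CSF (about 0.30 mL) and blood were sampled predose and at 0.5, 1, 2, 3, 4, 8, 12 and 24 h. Quantitation limit 1.0 ng/mL; mean ± SD.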

[17] = Drug level in po dosed cynomolgus monkey plasma measured up to 24 hrs post dose by LC-MS/MS analysis; assay type: ADME, organism-based, Macaca fascicularis; settings: in vivo
Rattus norvegicus [18] = test: In vivo inhibition of glycine transporter-1 in Sprague-Dawley rat assessed as increase in medial prefrontal cortex glycine level at 3 to 10 mg/kg, po administered through oral gavage measured after 80 to 300 mins by LC-MS/MS analysis relative to control; assay type: functional; parameters: scale not given: the % may be the effect or the level left
How it was run: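 Freely moving drug-naive adult male Sprague-Dawley rats, n = 5-6 per group, given 1.5, 4.7 or 15.7 μmol/kg by oral gavage at t = 0. Vehicle was 5% Solutol / 20% Captisol in 25 mM PBS, pH 2. mPFC dialysate was sampled over 5 h and analysed by HPLC-MS/MS. Values were normalized to basal levels (t = -80 to 0 min). Two-way repeated-measures ANOVA with Student-Newman-Keuls test.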

Cytochrome P450 2D6, sequence (P10635 whole entry): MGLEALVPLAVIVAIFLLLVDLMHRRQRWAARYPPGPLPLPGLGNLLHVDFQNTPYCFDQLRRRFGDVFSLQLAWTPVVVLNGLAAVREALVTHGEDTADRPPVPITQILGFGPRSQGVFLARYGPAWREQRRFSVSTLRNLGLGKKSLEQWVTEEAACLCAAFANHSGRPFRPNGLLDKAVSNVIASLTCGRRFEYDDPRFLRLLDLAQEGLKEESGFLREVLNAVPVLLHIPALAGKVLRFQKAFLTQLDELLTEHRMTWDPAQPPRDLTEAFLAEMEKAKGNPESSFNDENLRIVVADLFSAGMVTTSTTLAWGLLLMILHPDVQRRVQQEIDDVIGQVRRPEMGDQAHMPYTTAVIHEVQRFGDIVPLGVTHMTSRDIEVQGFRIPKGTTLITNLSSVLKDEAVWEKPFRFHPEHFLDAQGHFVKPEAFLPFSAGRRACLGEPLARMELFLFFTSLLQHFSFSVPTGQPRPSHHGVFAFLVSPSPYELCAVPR

Compound | ED200 (Rattus norvegicus [1]) | concentration at 2 h [2] | concentration at 2 h [3] | concentration at 2 h [4] | concentration at 2 h [5] | concentration at 2 h [6] | Activity [7] | IC50 (Cytochrome P450 2D6) | fraction unbound [8] | Papp A→B [9] | clearance [10] | half-life [11] | half-life [12] | bioavailability [13] | concentration at 8 h [14] | concentration at 3 h [15] | concentration at 8 h [16] | Drug uptake [17] | Activity (Rattus norvegicus [18])
Cl.Cn1cc(S(=O)(=O)N2CCN(C3(CNC(=O)c4ccc(C(F)(F)F)cc4Cl)CCC(F)(F)CC3)CC2)nn1 | 1.6 to 4.8 µmol/kg | 46.3 nM | 1.1 nM | 44.8 nM | 69.4 nM | 122 nM | Non-Toxic |  |  |  |  |  |  |  |  |  |  |  | 
CC(NC(=O)c1ccc(C(F)(F)F)cc1Cl)C1(N2CCN(S(=O)(=O)c3cn(C)nn3)CC2)CCC(F)(F)CC1.Cl (single isomer, unassigned; (+)) |  |  |  |  |  |  |  | > 7.2 µM | 0.13 | 23.9 ×10⁻⁶ cm/s | 23.3 mL/min/kg | 4.33 h | 6.27 h | 31% | 2 ng/mL | 205 ng/mL | 7.6 ng/mL | Dose-dependent effect | >150%

Reference: ChEMBL document CHEMBL4428077, “Synthesis and Biological Evaluation of N-((1-(4-(Sulfonyl)piperazin-1-yl)cycloalkyl)methyl)benzamide Inhibitors of Glycine Transporter-1” (J Med Chem, 2016)
